Results: ChEMBL document CHEMBL4196187, “Peloruside E (22-Norpeloruside A), a Pelorusane Macrolide from the New Zealand Marine Sponge Mycale hentscheli, Retains Microtubule-Stabilizing Properties” (J Nat Prod, 2018)
Calls of active or inactive are those of the source. The calls are words filed in the database; no cut-off is given here.

How the values were obtained:
HL-60 [1] = assay: Cell cycle arrest in human HL60 cells assessed as accumulation at S phase at 1000 nM after 18 hrs by propidium iodide staining based flow cytometry (reference value: 20%); format: functional
Sus scrofa = species: Sus scrofa; assay: Induction of porcine brain tubulin polymerization at 2.8 uM measured at 1 min interval over 100 mins by fluorescence assay
HL-60 [2] = assay: Cell cycle arrest in human HL60 cells assessed as accumulation at G2/M phase at 1000 nM after 18 hrs by propidium iodide staining based flow cytometry (reference value: 19%); format: functional
HL-60 [3] = assay: Cell cycle arrest in human HL60 cells assessed as accumulation at G1 phase at 1000 nM after 18 hrs by propidium iodide staining based flow cytometry (reference value: 62%); format: functional
HL-60 [4] = assay: Cell cycle arrest in human HL60 cells assessed as accumulation at S phase at 300 nM after 18 hrs by propidium iodide staining based flow cytometry (reference value: 20%); format: functional
HL-60 [5] = assay: Cell cycle arrest in human HL60 cells assessed as accumulation at G1 phase at 1500 nM after 18 hrs by propidium iodide staining based flow cytometry (reference value: 62%); format: functional
HL-60 [6] = assay: Cell cycle arrest in human HL60 cells assessed as accumulation at G1 phase at 300 nM after 18 hrs by propidium iodide staining based flow cytometry (reference value: 62%); format: functional
HL-60 [7] = assay: Growth inhibition of human HL60 cells after 48 hrs by MTT assay; format: functional, cell-based; conditions: HL-60, 48 h
Outline: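 Human promyelocytic leukemia HL-60 cells; MTT cell proliferation read-out after 48 h incubation. IC50 derived from n = 3 replicates, reported as SEM.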

HL-60 [8] = assay: Cell cycle arrest in human HL60 cells assessed as accumulation at G2/M phase at 1500 nM after 18 hrs by propidium iodide staining based flow cytometry (reference value: 19%); format: functional
HL-60 [9] = assay: Cell cycle arrest in human HL60 cells assessed as accumulation at G2/M phase at 300 nM after 18 hrs by propidium iodide staining based flow cytometry (reference value: 19%); format: functional
HL-60 [10] = assay: Cell cycle arrest in human HL60 cells assessed as accumulation at S phase at 1500 nM after 18 hrs by propidium iodide staining based flow cytometry (reference value: 20%); format: functional
HL-60 [11] = assay: Cell cycle arrest in human HL60 cells assessed as accumulation at G1 phase at 500 nM after 18 hrs by propidium iodide staining based flow cytometry (reference value: 62%); format: functional
HL-60 [12] = assay: Cell cycle arrest in human HL60 cells assessed as accumulation at S phase at 500 nM after 18 hrs by propidium iodide staining based flow cytometry (reference value: 20%); format: functional
HL-60 [13] = assay: Cell cycle arrest in human HL60 cells assessed as accumulation at G1 phase at 100 nM after 18 hrs by propidium iodide staining based flow cytometry (reference value: 62%); format: functional
HL-60 [14] = assay: Cell cycle arrest in human HL60 cells assessed as accumulation at G2/M phase at 100 nM after 18 hrs by propidium iodide staining based flow cytometry (reference value: 19%); format: functional
HL-60 [15] = assay: Cell cycle arrest in human HL60 cells assessed as accumulation at S phase at 100 nM after 18 hrs by propidium iodide staining based flow cytometry (reference value: 20%); format: functional
HL-60 [16] = assay: Cell cycle arrest in human HL60 cells assessed as accumulation at G2/M phase at 500 nM after 18 hrs by propidium iodide staining based flow cytometry (reference value: 19%); format: functional

| SMILES | Activity (HL-60 [1]) [%] | induction (Sus scrofa) | Activity (HL-60 [2]) [%] | Activity (HL-60 [3]) [%] | Activity (HL-60 [4]) [%] | Activity (HL-60 [5]) [%] | Activity (HL-60 [6]) [%] | IC50 (HL-60 [7]) [nM] | Activity (HL-60 [8]) [%] | Activity (HL-60 [9]) [%] | Activity (HL-60 [10]) [%] | Activity (HL-60 [11]) [%] | Activity (HL-60 [12]) [%] | Activity (HL-60 [13]) [%] | Activity (HL-60 [14]) [%] | Activity (HL-60 [15]) [%] | Activity (HL-60 [16]) [%] |
| --- | --- | --- | --- | --- | --- | --- | --- | --- | --- | --- | --- | --- | --- | --- | --- | --- | --- |
| CC(=O)O[C@H]1C(=O)[C@@]2(C)[C@H]([C@H](OC(=O)c3ccccc3)[C@]3(O)C[C@H](OC(=O)[C@H](O)[C@@H](NC(=O)c4ccccc4)c4ccccc4)C(C)=C1C3(C)C)[C@]1(OC(C)=O)CO[C@@H]1C[C@@H]2O [PACLITAXEL] | 19 | Active | 53 | 28 |  |  |  |  |  |  |  |  |  |  |  |  |  |
| CC[C@H](/C=C(/C)[C@@H]1C[C@@H](OC)C[C@H](O)[C@@H](C)[C@@]2(O)O[C@@H](C[C@@H](OC)[C@H](O)C(=O)O1)C[C@@H](OC)[C@H]2O)CO |  |  |  |  | 22 | 29 | 38 | 90 | 49 | 39 | 23 |  |  |  |  |  |  |
| CC[C@H](/C=C(/C)[C@@H]1C[C@@H](OC)C[C@H](O)C(C)(C)[C@@]2(O)O[C@@H](C[C@@H](OC)[C@H](O)C(=O)O1)C[C@@H](OC)[C@H]2O)CO |  | Active |  |  |  |  |  | 19 |  |  |  | 30 | 23 | 27 | 50 | 23 | 47 |
